Unmarked numbers belong to inactive results. Records with an inconclusive call do not appear. The source made the active and inactive calls.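 The calls were made as follows, unless noted: active = growth inhibition above 25% in both replicates, a cutoff set 3 SD above the mean; inconclusive = above 25% in only one replicate; inactive = the rest.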
How the values were obtained:
[1] = OD615 S. cerevisiae growth inhibition, permissive medium, pilot counter-assay, permissive growth control for S. cerevisiae lifespan shortening project (AID 705); details: OD615, 24 h, at 10 µM, active compounds read high
In short: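 System: Engineered DeaD yeast | Buffer or medium: SC raffinose/galactose permissive medium | Incubation: Cells pre-grown 4 h, then 24 h compound exposure, 30 °C humidified | Measured by: Absorbance (optical density) at 615 nm | Read-out: Reduction in yeast growth (OD615)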

[2] = Restrictive medium S. cerevisiae growth inhibition, OD615, pilot screen of yeast lifespan reduction project, restrictive growth control (AID 706;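 active = growth inhibition above a set limit, 3 SD over mean compound inhibition, in both replicates, cut at about 43% in these data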;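 also: modified DeaD lifespan yeast strain shifted to restrictive glucose medium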); details: OD615, 48 h, at 10 µM, active compounds read high
In short: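 Material: modified S. cerevisiae; Medium: glucose-based CSMM-D restrictive medium; Compound dosing: one concentration, 10 µM final, 0.25% DMSO; Incubation: 48 h compound exposure at 30 °C; Measured by: OD615.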

[3] = viability gain of MRP-1-high H69AR cells under doxorubicin, pilot screen, MRP-1 activator project, CellTiter-Glo, duplicate (AID 807;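 active = viability increase at or above a cutoff of the median across tested compounds plus 3 SD, cut at about 8.5% in these data, passing the limit was not always enough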;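 also: compound pretreatment 18-22 h then 72 h combined with doxorubicin; 0% = doxorubicin alone and 100% = vehicle without doxorubicin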); details: H69AR viability with doxorubicin, CellTiter-Glo luminescence; at 10 µM; active compounds read high
[4] = growth suppression of beta-catenin knockout HCT116, pilot screen, human colon tumor cells (AID 823;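 active = cell viability at or below a set limit in both duplicate runs, the limit being the all-compound median minus 4 SD, cut at about 23% in these data, passing the limit was not always enough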;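 also: 0% = wells killed by 20 µM Hyamine and 100% = untreated DMSO cell wells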); details: CellTiter-Glo, 60 h, at 10 µM, active compounds read low
[5] = growth suppression of PTEN-deleted HCT116, pilot screen, cell-based, HCT116 clonal line, CellTiter-Glo (AID 824;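 active = viability at or below 27.92% in each of two runs, the all-compound median minus 4 SD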;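 also: 0% = 20 µM Hyamine control and 100% = vehicle cell control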); details: 60 h, at 10 µM, active compounds read low
[6] = inhibitors of the yeast RAM network, pilot screen, dse1pr::URA3 reporter, 5-FOA selection (AID 869;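 active = inhibition over a set limit, the all-compound mean plus 3 SD, in both replicate runs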;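 also: 0% = DMSO wells with no growth and 100% = 10 µM 1-NA-PP1 with full growth; RAM network block rescues cells from 5-FOA so hits raise OD615 growth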); details: S. cerevisiae dse1pr::URA3 5-FOA growth, OD615, 2 d; at 10 µM; active compounds read high; strain carries analog-sensitive mutant Cbk1 kinase
[7] = RAM signaling pathway blockade in yeast – S. cerevisiae, Pdr1DBD-CYC8 efflux-inhibited sensitized strain, primary screen (AID 1298;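 active = RAM network inhibition above 8.4% in each of two replicates, 3 SD over the compound average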;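 also: 0% = DMSO untreated cells without growth and 100% = 10 µM 1-NA-PP1 full growth; higher means more yeast growth rescued from 5-FOA killing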); details: S. cerevisiae cbk1-as DSE1-URA3 strain, 5-FOA growth OD615, 2 d; at 50 µM; active compounds read high

Compound | growth inhibition [1] | growth inhibition [2] | viability increase [3] | viability [4] | viability [5] | inhibition [6] | RAM network inhibition [7]
CC1=C(C(=O)OCCOc2ccccc2)C(c2ccc(C)o2)C2=C(CC(C)(C)CC2=O)N1 (stereo not given) | -17.6% | -10.8% | -0.88% | 78.2% | 78.6% | 1.73% | 7.5%
CC(=O)Nc1ccc(NC(=O)C2CC(=O)N(c3cccc(C)c3C)C2)cc1 (stereo not given) | -21.2% | -8.03% | -1.32% | 93.8% | 91.2% | 0.435% | 2.95%
CN(C(=O)CSc1nc(N)nn1-c1ccccc1)c1ccccc1 | -7.03% | 4.13% | -0.53% | 104% | 99% | 0.325% | 2.3%
CCSc1nnc2c(n1)OC(c1ccc(C(=O)O)cc1)N(C(C)=O)c1ccccc1-2 (stereo not given) | -10.1% | -2.9% | -1.34% | 107% | 100% | 1.66% | 2.35%
CC1(C)CC(=O)C=C(NCCN2CCN(C(=O)Nc3ccc(Cl)cc3)CC2)C1 | -1.03% | 5.34% | 1.25% | 99.2% | 101% | 1.35% | 4.07%
CCCCS(=O)CC(COc1ccc(Cl)cc1)OC(=O)c1ccccc1 (stereo not given) | -11.8% | -9.18% | 3.23% | 76.1% | 86.2% | 0.42% | 5.86%
O=C(NCCCN1CCC(Cc2ccccc2)CC1)C1CC(=O)N(C2CCCC2)C1 (stereo not given) | 1.72% | -13.9% | -2.03% | 88.5% | 83.7% | -0.05% | 2.13%
CCOC(=O)C1C(c2cccc(Cl)c2Cl)NC(=O)NC1(O)C(F)(F)F (stereo not given) | -5.62% | -7.31% | -2.19% | 94.8% | 96.9% | 1.15% | 7.71%
Cc1oc2c(c1C(=O)NC(Cc1c[nH]c3ccccc13)C(=O)O)CCCC2 (stereo not given) | -8.56% | -5.62% | -3.61% | 100% | 97.6% | 1.37% | 0.1%
CC(C)c1ccc(NC(=O)C(c2ccccc2)N2CCOCC2)cc1 (stereo not given) | -0.695% | 0.125% | 1.44% | 91.3% | 83.6% | 0.515% | 0.47%
Cc1cccc(C)c1NC(=O)C1(N(Cc2ccco2)C(=O)CC2NC(=O)NC2=O)CCCCC1 (stereo not given) | -7.47% | -10.5% | -2.27% | 92.7% | 93.9% | 1.23% | 0.68%
CC1=C(C(=O)OC(C)C)C(c2cccs2)n2ncnc2N1 (stereo not given) | -1.96% | 7.93% | -1.21% | 101% | 96.2% | 0.955% | 2.09%
Cn1c(C(=O)N2CCCCCC2)cc2c(=O)n(C)c3ccccc3c21 | -8.92% | -2.14% | -3.27% | 94.9% | 92.3% | 1.33% | 4.52%
COc1ccc(C2C3=C(Nc4ncnn42)c2ccccc2CCC3)cc1 (stereo not given) | -12.5% | -17.7% | -1.45% | 91.7% | 89.1% | 1.9% | 3.32%
O=S(=O)(c1ccccc1)N1CCN(C2CCN(Cc3ccccc3)CC2)CC1 | -10.8% | -0.305% | -1.86% | 90.3% | 94.4% | 0.155% | 2.72%
Cc1onc(-c2ccccc2)c1C(=O)Nc1ccccc1C#N | -5.39% | -4.02% | -2.87% | 97.3% | 91.8% | 1.89% | 2.87%
CC(=O)Nc1ccc2nc(-c3cccs3)[nH]c2c1 | -5.51% | -15.4% | -2.88% | 97.8% | 90.3% | 2.38% | 4.66%
CC1=C(C(=O)OCC(C)C)C(c2ccccc2Cl)NC(=O)N1C (stereo not given) | -4.34% | -8.57% | -3.3% | 58.5% | 67.8% | 0.59% | 1.74%

Compound | growth inhibition [1] | growth inhibition [2] | viability increase [3] | viability [4] | viability [5] | inhibition [6] | RAM network inhibition [7]
COC(=O)C1Sc2[nH]c(=O)sc2C(c2ccc(Cl)cc2)C1C(=O)OC (stereo not given) | -14.8% | -14.8% | -5.67% | 91.3% | 88.7% | 4.36% | 2.45%
c1ccc2c(c1)OCC(c1csc3ncnc(N4CCOCC4)c13)O2 (stereo not given) | -14.1% | -9.32% | -3.2% | 94.4% | 75.7% | 1.26% | 8.63%
COc1ccc(Br)cc1/C=N/n1c(C)nnc1C | -14% | -21% | -5.21% | 66% | 67.5% | 1.7% | -0.74%
Cc1ccc(C(=O)Nc2cccc(C(=O)O)c2)cc1S(=O)(=O)N1CCCCC1 | 5.02% | 11.4% | 0.18% | 96% | 100% | 1.35% | 0.1%
COc1ccc(OC)c2sc(NC(=O)CCS(=O)(=O)c3ccccc3)nc12 | -8.91% | -10.2% | -8.72% | 36.1% | 44.3% | 4.41% | 11%
CCNC(=O)Cc1ccc(NS(=O)(=O)c2ccc(F)cc2)cc1 | -7.1% | 13.8% | -2.21% | 100% | 94.6% | 0.34% | 2.36%
CCc1ccc(NS(=O)(=O)c2cc(OC)ccc2OC)cc1 | -3.06% | -9.52% | -3.77% | 66.6% | 58.3% | 0.68% | 1.9%
Cc1cc(C)n(/N=C/c2cccc(O)c2)c(=O)c1C(N)=O | -22.8% | -22.5% | 1.95% | 99.7% | 100% | 0.485% | 4.4%
CCOC(=O)N1CCC(N2Cc3cccc(C(=O)Nc4ccc(OC)c(OC)c4)c3C2=O)CC1 | -7.4% | -0.92% | -3.99% | 66.2% | 66.8% | 2.03% | 1.98%
CCOCCCNC(=O)Cc1cc(=O)[nH]c(=O)[nH]1 | -20.6% | -19.6% | -0.42% | 99.2% | 94.1% | 1.44% | 4.84%
Cc1c(C(=O)NCc2cccnc2)oc2ccccc12 | -3.83% | -5.65% | -3.9% | 99.2% | 87% | 1.27% | 1.07%
COc1ccccc1-c1c(C)nn2c(N3CCCCCC3)cc(C)nc12 | -5.18% | -3.49% | -7.77% | 6.78% (active) | 7.98% (active) | 1.42% | -0.76%
COc1ccccc1NC(=O)N1CCN(c2ccccn2)CC1 | -12.1% | -7.1% | 0.85% | 103% | 104% | 2.67% | 4.32%
O=S(=O)(c1cccc2cccnc12)N1CCN(Cc2ccc3c(c2)OCO3)CC1 | -7.45% | -17.5% | -0.35% | 84.3% | 92.2% | 1.28% | 0.52%
c1nnc2c3c4c(sc3ncn12)CCC4 | -1.74% | 15.2% | -3.97% | 96.6% | 107% | 1.25% | 6.33%
O=C(c1ccc(=O)[nH]c1)N(Cc1ccco1)C1(C(=O)NC2CCCCC2)CCCCC1 | -20% | -18.9% | -3.3% | 97.2% | 92.5% | 0.61% | 1.87%
CCCCc1ccc(Nc2ncnc3nc[nH]c23)cc1 | -6.71% | 22.7% | 2.8% | 106% | 94% | -0.1% | 1.66%

Reference: PubChem BioAssay
